Where two headings read alike, the source gives them in different places.
How the values were obtained:
NRF2 [1] = experiment: ARE-luciferase NRF2 activation assay; format: cell-based; details: for Max. induction (fold): ARE-luciferase relative to vehicle control, MDA-MB-231
NRF2 [2] = experiment: NRF2 ubiquitination assay; format: cell-based; details: MDA-MB-231 transfected with NRF2 and HA-Ubiquitin, 3 2.33 µM, 5 71.5 µM, 4 hours
KEAP1-C151S = experiment: Dual luciferase reporter assay and immunoblot, KEAP1-C151S re-expressed; format: cell-based; details: for firefly luciferase induction in the presence of KEAP1-C151S: KEAP1-/- MDA-MB-231 + KEAP1-C151S, 5 at EC50, As 1 µM, 16 hours; for KEAP1-Cys151 dependence of NRF2 activation: KEAP1-WT versus KEAP1-C151S, dual luciferase and immunoblot
NRF2 [3] = experiment: Immunoblot of NRF2 and downstream genes; format: cell-based; details: for protein level of NRF2 and downstream target genes AKR1C1, NQO-1, HO-1, GCLM: MDA-MB-231, indicated doses, 16 hours
Outline: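 MDA-MB-231 cells were seeded at 6×10^5 per 35 mm dish and treated 24 h later with test compound. Treatment was either a dose series for 16 h, or 2.33 or 71.5 µM (per compound) for a time course up to 48 h. Lysates were made in Laemmli buffer, boiled 5 min and run on SDS-PAGE, then immunoblotted for NRF2, AKR1C1, NQO1, HO-1 and GCLM. Done in triplicate.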

KEAP1-WT = experiment: Dual luciferase reporter assay and immunoblot, KEAP1-WT re-expressed; format: cell-based; details: KEAP1-/- MDA-MB-231 + KEAP1-WT, at EC50, 16 hours
Outline: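 KEAP1−/− MDA-MB-231 cells (CRISPR-Cas9) were co-transfected with a KEAP1-WT expression vector plus NQO1-ARE firefly and TK-Renilla luciferase reporters. After 24 h, cells were treated with test compound for 16 h; controls were SFN (2 µM) and NaAsO2 (1 µM). Firefly activity is reported relative to Renilla (dual-luciferase), with an NRF2/KEAP1 immunoblot normalised to GAPDH. Mean ± SD of three independent experiments.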

NRF2 [4] = experiment: Real-time qRT-PCR of NRF2 and downstream genes; format: cell-based; details: MDA-MB-231, 16 hours
Outline: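 MDA-MB-231 cells (6×10^5 per 35 mm dish) were treated 24 h after seeding with test compound for 16 h. Total RNA was TRIzol-extracted, and 1 µg was reverse-transcribed with M-MLV RT. SYBR Green qPCR: 95 °C 4 min, then 45 cycles of 95 °C 10 s and 60 °C 30 s. Values are normalised to GAPDH with untreated set to 1. Three runs in duplicate, mean ± SD, Student t-test.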

KEAP1 = experiment: NRF2 immunoblot in KEAP1-WT and KEAP1-/- cells; format: cell-based; details: for level of NRF2 in KEAP1-/- cells: KEAP1-/- MDA-MB-231, four hours; for level of NRF2 in WT cells: KEAP1-WT MDA-MB-231, four hours
NRF2 [5] = experiment: NRF2 protein half-life; format: cell-based
[6] = induction of ARE-luciferase, MDA-MB-231, 16 hours
[7] = MDA-MB-231, 71.5 µM, cycloheximide
[8] = MDA-MB-231 ARE-luciferase cell line, 48 h, MTT

Compound	Max. induction (fold) (NRF2 [1])	EC50 (NRF2 [1]; [6]) [µM]	LD50 [48 h] (MDA-MB-231 cells) [µM]	EC50 (NRF2 [1]; Homo sapiens, MDA-MB-231, 16 h) [µM]	LD50 [48 h] (MDA-MB-231 cells; [8]) [µM]	also measured
16,17-epoxymethylgeopyxin A [Compound 15]	3.5	26.8 ± 4.08	115.11 ± 3.57	–	–	–
C[C@]12[C@@H]3CC[C@@H]4C[C@]3(C(=O)[C@@H]4CO)[C@@H](O)C[C@@H]1[C@](C)(C(=O)O)CC[C@@H]2O [Compound 5, geopyxin F]	3.0	71.5 ± 5.8	>128	–	–	ubiquitylation of NRF2 (NRF2 [2]): largely fails to be ubiquitylated; firefly luciferase induction in the presence of KEAP1-C151S (KEAP1-C151S): induction; KEAP1-Cys151 dependence of NRF2 activation (KEAP1-C151S): independent of KEAP1-Cys151; time course of NRF2 protein level (NRF2 [3]; MDA-MB-231, 71.5 µM 5): continues to steadily rise all the way up to 48 hours; protein level of NRF2 and downstream target genes AKR1C1, NQO-1, HO-1, GCLM (NRF2 [3]): dose dependent increases; firefly luciferase induction in the presence of KEAP1-WT (KEAP1-WT): induced; mRNA level of NRF2 (NRF2 [4]): remained unchanged; mRNA levels of the downstream genes (NRF2 [4]): increased in a dose dependent manner; level of NRF2 in KEAP1-/- cells (KEAP1): failed to further activate; level of NRF2 in WT cells (KEAP1): dose-dependent activation; half-life of NRF2 (NRF2 [5]): increased the half-life; increase of half-life of NRF2 relative to compound 3 (NRF2 [5]; [7]): more than 2 times; increase of half-life of NRF2 relative to untreated cells (NRF2 [5]; [7]): more than 3 times; cellular toxicity (MDA-MB-231 cells): no cellular toxicity
16,17-dihydrogeopyxin A [Compound 16]	1.6	70.4 ± 5.12	>128	–	–	–
O=[As][O-].[Na+] [NaAsO2, Sodium (meta)arsenite, reference compound]	–	–	–	–	–	firefly luciferase induction in the presence of KEAP1-C151S (KEAP1-C151S): induction
CC(C)(C)c1cc(O)ccc1O [tBHQ, tert-butylhydroquinone, reference compound]	2.2	–	–	2.43 ± 0.34	85.1	–
C=C1C(=O)[C@]23C[C@H]1CC[C@H]2[C@]1(C)[C@@H](O)CC[C@@](C)(C(=O)O)[C@H]1C[C@@H]3O [Compound 1, geopyxin A]	2.1	–	–	4.44 ± 0.41	60.36 ± 1.18	–
C=C1C(=O)[C@]23C[C@H]1CC[C@H]2[C@]1(C)[C@@H](O)CC[C@@](C)(C(=O)OC)[C@H]1C[C@@H]3O [Compound 6, methylgeopyxin A]	2.2	–	–	2.32 ± 0.17	8.69 ± 0.93	–
C=C1C(=O)[C@]23C[C@H]1CC[C@H]2[C@]1(C)C(=O)CC[C@@](C)(C(=O)O)[C@H]1C[C@@H]3O [Compound 3, geopyxin C]	2.1	2.33 ± 0.35	–	–	51.29 ± 1.23	ubiquitylation of NRF2 (NRF2 [2]): largely fails to be ubiquitylated; KEAP1-Cys151 dependence of NRF2 activation (KEAP1-C151S): Cys151 dependent; time of peak NRF2 protein level (NRF2 [3]; MDA-MB-231, 2.33 µM 3): 4 h; protein level of NRF2 and downstream target genes AKR1C1, NQO-1, HO-1, GCLM (NRF2 [3]): dose dependent increases; firefly luciferase induction in the presence of KEAP1-WT (KEAP1-WT): induced; mRNA level of NRF2 (NRF2 [4]): remained unchanged; mRNA levels of the downstream genes (NRF2 [4]): increased in a dose dependent manner; level of NRF2 in KEAP1-/- cells (KEAP1): failed to further activate; level of NRF2 in WT cells (KEAP1): dose-dependent activation; half-life of NRF2 (NRF2 [5]; MDA-MB-231, at EC50, cycloheximide, in words): increased the half-life
C[S+]([O-])CCCCN=C=S (centres unmarked) [SFN, sulforaphane, reference compound]	1.9	–	–	0.97 ± 0.18	–	ubiquitylation of NRF2 (NRF2 [2]): largely fails to be ubiquitylated; LD50 [48 h] (MDA-MB-231 cells; human, 48 h): 46.2 µM
15α-Hydroxy-15-deoxy-methylgeopyxin A [Compound 13]	1.9	73.1 ± 0.87	>128	–	–	–
1-O-Acetyl-15α-hydroxy-15-deoxy-methylgeopyxin A [Compound 14]	4.2	54.5 ± 5.1	123.63 ± 3.89	–	–	–
